Measured values taken from ChEMBL document CHEMBL4257586, “Polyheteroaryl Oxazole/Pyridine-Based Compounds Selected in Vitro as G-Quadruplex Ligands Inhibit Rock Kinase and Exhibit Antiproliferative Activity” (J Med Chem, 2018).
Calls of active or inactive are those of the source. The calls are words filed in the database; no cut-off is given here.

Columns and labels:
Homo sapiens [1] = organism: Homo sapiens; test: Selectivity index, ratio of IC50 for inhibition of DMPK (unknown origin) to IC50 for inhibition of ROCK2 (unknown origin)
HeLa [2] = test: Antiproliferative activity against human HeLa cells after 72 hrs by MTS assay; type: functional, cell-based
Procedure, shortened: (§1)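 Cells seeded at day 0 in 96-well plates, serial compound dilutions added at day 1; viable cells read 72 h after drug addition by MTS tetrazolium assay, in triplicate. IC50 taken as concentration halving cell growth. One first trial, then two additional experiments on selected compounds.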

[3] = target: T1, Rho-associated protein kinase (Homo sapiens) (UniProt O75116+Q13464); test: Inhibition of ROCK in human Hela cells assessed as formation of long neurite-like extensions at 2 uM by phalloidin-based immunofluorescence assay; type: cell-based
T1 sequence (O75116 whole entry, looked up): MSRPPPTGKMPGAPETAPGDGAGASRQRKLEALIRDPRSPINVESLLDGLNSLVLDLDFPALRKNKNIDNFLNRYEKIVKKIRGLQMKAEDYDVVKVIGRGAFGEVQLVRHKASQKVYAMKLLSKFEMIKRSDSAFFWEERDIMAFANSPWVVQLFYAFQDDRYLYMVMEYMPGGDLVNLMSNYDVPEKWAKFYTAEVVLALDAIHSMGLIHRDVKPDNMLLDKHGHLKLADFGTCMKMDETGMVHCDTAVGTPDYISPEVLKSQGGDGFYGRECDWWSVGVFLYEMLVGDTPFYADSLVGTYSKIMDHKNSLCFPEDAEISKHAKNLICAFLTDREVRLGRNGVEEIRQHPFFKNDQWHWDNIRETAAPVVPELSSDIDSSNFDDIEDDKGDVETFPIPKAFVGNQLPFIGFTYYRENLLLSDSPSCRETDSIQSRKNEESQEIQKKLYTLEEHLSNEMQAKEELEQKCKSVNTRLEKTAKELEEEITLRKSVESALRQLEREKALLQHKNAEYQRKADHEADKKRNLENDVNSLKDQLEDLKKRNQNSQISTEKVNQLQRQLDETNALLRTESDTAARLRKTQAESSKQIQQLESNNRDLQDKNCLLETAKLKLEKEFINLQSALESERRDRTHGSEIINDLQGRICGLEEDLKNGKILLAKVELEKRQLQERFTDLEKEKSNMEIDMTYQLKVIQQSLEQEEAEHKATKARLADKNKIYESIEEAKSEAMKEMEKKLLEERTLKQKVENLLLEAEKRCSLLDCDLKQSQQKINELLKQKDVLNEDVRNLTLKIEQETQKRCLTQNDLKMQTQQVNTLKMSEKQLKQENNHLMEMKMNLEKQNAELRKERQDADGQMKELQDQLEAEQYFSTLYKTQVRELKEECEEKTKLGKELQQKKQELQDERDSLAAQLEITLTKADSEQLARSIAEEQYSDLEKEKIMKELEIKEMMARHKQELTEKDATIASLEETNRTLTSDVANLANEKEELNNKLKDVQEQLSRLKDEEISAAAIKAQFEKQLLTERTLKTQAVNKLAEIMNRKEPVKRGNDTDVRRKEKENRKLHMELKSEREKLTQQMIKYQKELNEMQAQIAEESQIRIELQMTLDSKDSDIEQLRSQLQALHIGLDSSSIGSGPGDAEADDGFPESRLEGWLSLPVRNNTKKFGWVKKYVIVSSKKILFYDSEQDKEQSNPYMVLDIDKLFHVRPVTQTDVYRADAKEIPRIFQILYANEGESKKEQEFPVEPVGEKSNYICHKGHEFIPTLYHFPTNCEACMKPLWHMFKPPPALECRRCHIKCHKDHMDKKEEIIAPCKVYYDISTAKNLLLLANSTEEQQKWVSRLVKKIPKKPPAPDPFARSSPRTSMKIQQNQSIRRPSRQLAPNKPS
T1 sequence (Q13464 whole entry, looked up): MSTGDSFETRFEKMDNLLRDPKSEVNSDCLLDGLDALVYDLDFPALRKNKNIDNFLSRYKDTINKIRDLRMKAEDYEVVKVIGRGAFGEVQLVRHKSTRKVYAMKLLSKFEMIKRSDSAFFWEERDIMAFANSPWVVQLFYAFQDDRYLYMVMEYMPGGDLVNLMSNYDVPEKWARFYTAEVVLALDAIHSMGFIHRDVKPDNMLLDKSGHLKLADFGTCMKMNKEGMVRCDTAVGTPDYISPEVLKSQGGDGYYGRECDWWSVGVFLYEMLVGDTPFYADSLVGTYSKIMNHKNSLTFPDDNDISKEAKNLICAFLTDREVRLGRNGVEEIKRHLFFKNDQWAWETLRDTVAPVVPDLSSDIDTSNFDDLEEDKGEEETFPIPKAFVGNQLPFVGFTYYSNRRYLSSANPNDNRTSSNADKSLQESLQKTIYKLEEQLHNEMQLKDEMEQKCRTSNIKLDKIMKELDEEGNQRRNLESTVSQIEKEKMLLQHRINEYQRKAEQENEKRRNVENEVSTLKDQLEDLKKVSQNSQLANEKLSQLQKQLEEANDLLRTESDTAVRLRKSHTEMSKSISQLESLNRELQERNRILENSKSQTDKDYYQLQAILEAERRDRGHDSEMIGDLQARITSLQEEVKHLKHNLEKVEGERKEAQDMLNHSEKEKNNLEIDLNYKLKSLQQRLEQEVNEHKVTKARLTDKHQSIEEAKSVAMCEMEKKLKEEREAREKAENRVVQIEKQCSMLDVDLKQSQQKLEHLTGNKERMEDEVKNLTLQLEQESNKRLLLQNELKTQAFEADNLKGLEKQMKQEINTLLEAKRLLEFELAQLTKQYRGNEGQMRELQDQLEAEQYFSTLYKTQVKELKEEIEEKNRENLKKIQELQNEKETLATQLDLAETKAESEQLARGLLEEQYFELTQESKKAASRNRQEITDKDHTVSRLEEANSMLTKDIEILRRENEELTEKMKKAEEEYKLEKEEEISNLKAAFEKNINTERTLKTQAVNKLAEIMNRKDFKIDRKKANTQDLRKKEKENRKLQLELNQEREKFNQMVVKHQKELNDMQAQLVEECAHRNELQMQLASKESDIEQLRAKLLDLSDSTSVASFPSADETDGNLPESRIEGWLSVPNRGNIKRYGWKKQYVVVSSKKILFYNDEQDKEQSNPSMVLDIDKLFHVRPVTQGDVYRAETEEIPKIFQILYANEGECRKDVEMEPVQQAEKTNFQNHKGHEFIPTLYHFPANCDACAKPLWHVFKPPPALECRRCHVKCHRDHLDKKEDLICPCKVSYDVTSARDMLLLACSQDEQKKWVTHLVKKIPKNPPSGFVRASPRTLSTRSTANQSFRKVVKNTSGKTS
Procedure, shortened: (§2)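 HeLa cells on glass coverslips treated overnight at 2 μM or with DMSO control, then fixed in 4% formaldehyde for 10 min at 37 °C. Actin stained with phalloidin; α-tubulin or anti-phospho-Tyr focal points also labelled, plus DNA. Imaged by confocal microscopy.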

[4] = target: T2, Rho-associated protein kinase 2 (Homo sapiens, UniProt O75116); test: Inhibition of ROCK2 (unknown origin) by ATP competition assay
Procedure, shortened: (§3)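 Recombinant kinases assayed in duplicate by radioactive filter-binding assay with 33P-ATP; no-compound controls run and each plate validated by Z′. IC50 values determined.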
Target sequence in this assay (O75116 whole entry): as the sequence (O75116 whole entry, looked up) above

[5] = target: T2, Rho-associated protein kinase 2; test: Inhibition of ROCK2 in human HeLa cells assessed as reduction in cofilin phosphorylation at Ser3 at 2 uM after 3 hrs by Western blot analysis; type: cell-based
Procedure, shortened: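 HeLa cells treated 3 h at 2 or 5 μM, then lysed in RIPA buffer with protease and phosphatase inhibitors. Western blot probed with anti-phospho-cofilin Ser3 and anti-actin (1/1000) on the same split membrane; luminescence detection.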
Target sequence in this assay (O75116 whole entry, looked up): as above

[6] = target: Rho-associated protein kinase 1 (Homo sapiens, UniProt Q13464); test: Inhibition of ROCK1 (unknown origin) by ATP competition assay; procedure, shortened: as §3
Sequence of Rho-associated protein kinase 1 (Q13464 whole entry): as the sequence (Q13464 whole entry, looked up) above

Quadruplex DNA [7] = test: Binding affinity to c-Myc G-quadruplex DNA (unknown origin) by fluorescence spectrophotometric analysis; type: nucleic-acid assay
Procedure, shortened: (§4)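 Fluorescence titration in 10 mM lithium cacodylate pH 7.2 with 100 mM KCl, 1 cm quartz cell. Ligand at 0.5 μM, excited at 330 or 340 nm, with increasing DNA added (22AG, c-Myc or ds26). Emission over 340/350–650 nm plotted against DNA concentration and fitted by Hill equation to give apparent Ka (1:1).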

dsDNA [8] = test: Binding affinity to duplex 26 DNA (unknown origin) by fluorescence spectrophotometric analysis; type: nucleic-acid assay; procedure, shortened: as §4
HeLa [9] = test: Induction of cell cycle arrest in human HeLa cells at 1 uM after 48 hrs by propidium iodide-staining based flow cytometry; type: functional
Procedure, shortened: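 HeLa cells serum-starved 96 h for synchronization, then released and treated 48 h. Fixed in ice-cold 70% ethanol 1 h, stained with propidium iodide 50 μg/mL plus RNase A 0.2 mg/mL for 15 min at 37 °C, and analyzed by FACS.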

A549 = test: Antiproliferative activity against human A549 cells after 72 hrs by MTS assay; type: functional, cell-based; conditions: A549, 72 h; procedure, shortened: as §1
HeLa [10] = test: Induction of double stranded DNA breaks in human HeLa cells assessed as gamma-H2Ax phosphorylation at 1 uM after 24 to 48 hrs by Hoechst 33342 staining-based laser confocal microscopy; type: functional, cell-based
Quadruplex DNA [11] = test: Binding affinity to 22AG G-quadruplex DNA (unknown origin) by fluorescence spectrophotometric analysis; type: nucleic-acid assay; procedure, shortened: as §4
dsDNA [12] = test: Binding affinity to duplex 26 DNA (unknown origin) assessed as change in melting temperature at 1 uM by FRET; type: nucleic-acid assay
HeLa [13] = test: Cytotoxicity against human HeLa cells assessed as reduction in organization of stress fibers at 1 uM after 24 to 48 hrs by Hoechst 33342 staining-based laser confocal microscopy; type: functional, cell-based
Quadruplex DNA [14] = test: Binding affinity to 6-FAM labeled human telomeric F21T G-quadruplex DNA assessed as change in melting temperature at 1 uM in K+ rich buffer (10 mM KCl, 90 mM LiCl, 10 mM Li cacodylate) by FRET assay; type: nucleic-acid assay
Procedure, shortened: (§5)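 FRET melting in duplicate. Dual-labelled oligo (6-FAM/TAMRA) at 0.2 μM with ligand at 1 μM, in 10 mM Li cacodylate pH 7.2. Buffer was 10 mM KCl + 90 mM LiCl for F21T and 1 mM KCl + 99 mM LiCl for FMycT. Sample annealed 90 °C 5 min, cooled to 4 °C overnight. Equilibrated 5 min at 25 °C, then ramped 0.5 °C/min to 95 °C. FAM read 492/516 nm, normalized; Tm taken at the fitted inflection point.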

HeLa [15] = test: Induction of double stranded DNA breaks in human HeLa cells assessed as gamma-H2Ax phosphorylation at 2 uM after 24 to 48 hrs by Hoechst 33342 staining-based laser confocal microscopy; type: functional, cell-based
Myotonin-protein kinase = target: T3, Myotonin-protein kinase (Homo sapiens, UniProt Q09013); test: Inhibition of DMPK (unknown origin) by ATP competition assay; procedure, shortened: as §3
T3 sequence (Q09013 whole entry): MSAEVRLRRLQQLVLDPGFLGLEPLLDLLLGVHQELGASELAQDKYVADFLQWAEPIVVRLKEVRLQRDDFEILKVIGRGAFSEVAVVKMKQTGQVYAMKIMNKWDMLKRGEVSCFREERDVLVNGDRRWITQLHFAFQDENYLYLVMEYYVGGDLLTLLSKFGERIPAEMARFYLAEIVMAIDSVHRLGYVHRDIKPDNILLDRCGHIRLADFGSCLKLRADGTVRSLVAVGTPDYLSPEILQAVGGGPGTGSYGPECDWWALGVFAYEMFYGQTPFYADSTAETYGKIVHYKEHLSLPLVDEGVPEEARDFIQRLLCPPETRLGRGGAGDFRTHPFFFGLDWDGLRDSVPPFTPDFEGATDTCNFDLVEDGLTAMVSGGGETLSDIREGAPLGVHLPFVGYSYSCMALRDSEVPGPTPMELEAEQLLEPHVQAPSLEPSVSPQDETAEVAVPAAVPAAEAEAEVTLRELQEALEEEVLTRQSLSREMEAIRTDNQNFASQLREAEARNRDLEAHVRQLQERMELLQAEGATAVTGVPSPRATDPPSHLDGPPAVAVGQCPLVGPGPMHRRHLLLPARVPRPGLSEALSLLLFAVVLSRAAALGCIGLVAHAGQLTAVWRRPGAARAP

Homo sapiens [16] = organism: Homo sapiens; test: Selectivity index, ratio of IC50 for inhibition of ROCK1 (unknown origin) to IC50 for inhibition of ROCK2 (unknown origin)
[17] = target: T1, Rho-associated protein kinase (Homo sapiens); test: Inhibition of ROCK in human Hela cells assessed as reduction in cell spreading at 2 uM by phalloidin-based immunofluorescence assay; procedure, shortened: as §2
Quadruplex DNA [18] = test: Binding affinity to 6-FAM labeled human proto-oncogene sequence FMycT G-quadruplex DNA assessed as change in melting temperature at 1 uM in presence of K+ buffer (1 mM KCl, 99 mM LiCl, 10 mM Li cacodylate) by FRET assay; type: nucleic-acid assay; procedure, shortened: as §5

| SMILES | Ratio IC50 (Homo sapiens [1]) | IC50 (HeLa [2]) | inhibition [3] | IC50 [4] | inhibition [5] | IC50 [6] | Activity (Quadruplex DNA [7]) | Ka (Quadruplex DNA [7]) | Ka (dsDNA [8]) | Activity (HeLa [9]) | Activity (HeLa [10]) | Activity (Quadruplex DNA [11]) | Ka (Quadruplex DNA [11]) | Activity (dsDNA [12]) | Activity (HeLa [13]) | ΔTm (Quadruplex DNA [14]) | Activity (HeLa [15]) | IC50 (Myotonin-protein kinase) | Ratio IC50 (Homo sapiens [16]) | inhibition [17] | other results |
| --- | --- | --- | --- | --- | --- | --- | --- | --- | --- | --- | --- | --- | --- | --- | --- | --- | --- | --- | --- | --- | --- |
| c1cc(-c2cnco2)nc(-c2cnc(-c3cccc(-c4cccc(-c5ncc(-c6cccc(-c7cnco7)n6)o5)n4)n3)o2)c1 | 1.4 | 134 nM | Active | 851 nM | Active | > 1000 nM | Dose-dependent effect | 16 ×10⁶ /M | 3 ×10⁶ /M | inactive | inactive | Dose-dependent effect | 3.9 ×10⁶ /M | inactive | Active | 6 to 9 °C | inactive | > 1000 nM | 1.4 | Active | IC50 (A549): 3.95 µM |
| c1cc(-c2cnco2)nc(-c2cnc(-c3cccc(-c4ncc(-c5cccc(-c6cnco6)n5)o4)n3)o2)c1 | > 50 | 257 nM | Active | 29 nM | Active | > 1000 nM | Dose-dependent effect | 19 ×10⁶ /M | 0.9 ×10⁶ /M | inactive | inactive | Dose-dependent effect | 6.7 ×10⁶ /M | inactive | Active | 6 to 9 °C | inactive | > 1000 nM | > 50 | Active | ΔTm (Quadruplex DNA [18]): 3.4 to 6.4 °C; IC50 (A549): 2.71 µM |
| CN(C)CCOc1cc(-c2ncc(-c3cccc(-c4cnco4)n3)o2)nc(-c2ncc(-c3cccc(-c4cnco4)n3)o2)c1 | > 50 |  | Active | 20 nM |  | > 1000 nM | Dose-dependent effect | 22 ×10⁶ /M | 1 ×10⁶ /M |  | inactive | Dose-dependent effect | 2.5 ×10⁶ /M | inactive | Active | 6 to 9 °C | inactive | > 1000 nM | > 50 | Active | ΔTm (Quadruplex DNA [18]): 3.4 to 6.4 °C |
